Here are results for 88 molecules from PubChem BioAssay AID651647 (Sanford-Burnham Center for Chemical Genomics, 2012).

About 220 (0.061%) of roughly 360,000 compounds were called active.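 How the source made its calls: active means GFP/RFP ratio change of at least 30% with cell ATP level not reduced by more than half and red fluorescence within 50% of control; inactive means the rest, inconclusive results apart.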 Many of the other results were omitted from the sample, so actives are more common in it than they were.

This test deals with Matrix metalloproteinase-14 (Homo sapiens) (UniProt P50281). The test is described as follows: blockers of MT1-MMP proenzyme processing, primary screen, HT1080 RFP-PRO-GFP cells, GFP/RFP fluorescence (AID 651647). To be noted: overnight, at 20 µM, hits give high values, percent of plate control window, DMSO zero. In short, it runs like this: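 Assay system: HT1080 RFP-PRO-GFP cells | Dosing: 20 µM single dose, 1% DMSO | Incubation: Cells overnight before dosing, compound overnight, 37 °C, 5% CO2 | Evaluation: GFP/RFP fluorescence ratio | Control set: DMSO-only wells and HT1080 RFP-L50D-GFP cell wells as references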
For the molecule `CN1c2ccc([N+](=O)[O-])cc2C(C)(C)C12C=Cc1cc(C(=O)O)ccc1O2` (stereo not drawn), the GFP/RFP ratio change was 0.611% (inactive).

Take `CCCc1c(C(=O)N/N=C(\C)CCc2ccc(OC)cc2)nnn1-c1nonc1N`: the GFP/RFP ratio change is 0.35% (inactive).

Regarding `C/C(=C\c1ccco1)CN1CCC(N2CCC(C(=O)N3CCOCC3)CC2)CC1`, the GFP/RFP ratio change is 0.944% (inactive).

For the molecule `Cc1cccc(C)c1NC(=O)C(Cl)C(=O)c1ccccc1` (stereo not drawn), the GFP/RFP ratio change was -3.13% (inactive).

On to `CCCc1nc(-c2ccccc2O)n(-c2ccccc2)n1`, for which the GFP/RFP ratio change is 1.17% (inactive).

As to `COc1ccc(C)cc1NC(=O)CCCN1C(=O)NC(C)(C)C1=O`, the GFP/RFP ratio change is -3.61% (inactive).

As for `COc1c(O)cccc1-c1nnn(CCC(=O)OCC(=O)c2ccccc2)n1`, the GFP/RFP ratio change is 4.76% (inactive).

Take `COc1cccc(NC(=O)Cn2c3ccc(F)cc3c3nc4n(c(=O)c32)CCS4)c1`: the GFP/RFP ratio change was 1.54% (inactive).

In the case of `CN(C)c1ccc(NC(=O)CN2C3CCCC2CC(NC(=O)c2ccccc2)C3)cc1` (stereo not drawn), the GFP/RFP ratio change was 6.85% (inactive).

For the molecule `Cn1c(=S)sc2ccc3ccccc3c21`, the GFP/RFP ratio change was 2.62% (inactive).

Consider `CN(C)S(=O)(=O)c1cccc(NC(=O)COc2ccc3ccccc3c2)c1`, for which the GFP/RFP ratio change is 3.9% (inactive).

Consider `O=C(Cn1c(-c2cscn2)nc2ccccc21)Nc1ccc(Cl)cc1`, for which the GFP/RFP ratio change is 0.072% (inactive).

In the case of `Cc1cc(=O)oc2c1ccc1ccccc12`, the GFP/RFP ratio change is 0.0995% (inactive).

On to `O=C(COC(=O)c1ccc(NS(=O)(=O)c2cccs2)cc1O)Nc1ccc(F)cc1`, for which the GFP/RFP ratio change was 4.53% (inactive).

With `O=C(CCc1ccccc1F)N1CCN(c2ccccc2)CC1`, the GFP/RFP ratio change was -1.03% (inactive).

Consider `Cc1ccccc1S(=O)(=O)NC(=O)C1(C)CCN1C(=O)C1(c2ccc(Cl)cc2)CC1` (stereo not drawn), for which the GFP/RFP ratio change was 0.579% (inactive).

On to `O=C(c1ccco1)N1CCN(C(=O)C2CC(c3ccc(F)cc3)=NO2)CC1` (stereo not drawn), for which the GFP/RFP ratio change is 1.83% (inactive).

Consider `CN1CC(c2ccccc2)C2(COc3ccccc3C2=O)C12C(=O)Nc1ccccc12` (stereo not drawn), for which the GFP/RFP ratio change was -4.6% (inactive).

With `O=C1c2ccccc2C(=O)N1CC1c2ccccc2CCN1S(=O)(=O)c1ccccc1` (stereo not drawn), the GFP/RFP ratio change was -1.81% (inactive).

With `Cc1ccccc1C(=O)O`, the GFP/RFP ratio change is -0.112% (inactive).

On to `COc1ccc(-c2cc(NC(C)=O)c3ncc(-c4cc(OC)c(OC)c(OC)c4)n3c2)cn1`, for which the GFP/RFP ratio change is -4.94% (inactive).

`COc1ccccc1C1CCN(C(=S)Nc2ccc(Br)cc2)CC1`: the GFP/RFP ratio change was -1.18% (inactive).

With `COC(=O)c1cnc(Nc2cc(C)ccc2OC)c2ccccc12`, the GFP/RFP ratio change was -1.73% (inactive).

With `COc1ccc(NC2CCCN(C(=O)c3ccccc3-c3ncc[nH]3)C2)cc1` (stereo not drawn), the GFP/RFP ratio change was 3.89% (inactive).

As to `Cc1ccc2c(c1)N(CC(=O)NCCCN1CCCCC1)C(=O)c1cccnc1O2`, the GFP/RFP ratio change is 1.06% (inactive).

Take `NS(=O)(=O)c1ccc(CCNC(=O)CCCn2c(SCC(=O)N3CCCC3)nc3ccsc3c2=O)cc1`: the GFP/RFP ratio change is -1.21% (inactive).

Take `CC(Sc1nncs1)C(=O)NCc1ccc2c(c1)OCO2` (stereo not drawn): the GFP/RFP ratio change was 2.24% (inactive).

For the molecule `CCCOC1CCCN(C(=O)c2cc(COc3cncc(Cl)c3)on2)C1` (stereo not drawn), the GFP/RFP ratio change was 0.805% (inactive).

As to `O=C(c1cccc(S(=O)(=O)N2CCCCCC2)c1)N1CCN(Cc2ccccc2)CC1`, the GFP/RFP ratio change is -4.24% (inactive).

On to `O=C(c1cc2c(s1)CCC2)N1CCN(c2ccccc2)CC1`, for which the GFP/RFP ratio change was -1.39% (inactive).

Consider `O=c1[nH]c2ccccc2n2c(-c3ccccc3)nnc12`, for which the GFP/RFP ratio change was 2.93% (inactive).

`Cc1cc2ccccc2n1CCNC(=O)COc1ccc2ccccc2c1`: the GFP/RFP ratio change was 30.8% (active).

For the molecule `O=C(CSc1ccc(C(F)(F)F)cc1[N+](=O)[O-])NCCOc1ccccc1`, the GFP/RFP ratio change was -0.0162% (inactive).

On to `O=C(Nc1ccc(N2CCOCC2)nc1)c1c(F)cccc1F`, for which the GFP/RFP ratio change is -1.38% (inactive).

Regarding `CC1(C)CN(Cc2cccnc2)C(=O)[C@H]1CC(=O)Nc1ccc(Br)cc1`, the GFP/RFP ratio change was -0.506% (inactive).

As for `CC(=O)c1cccc(-c2cnc3c(NC=O)cc(-c4ccc(N5CCN(C)CC5)cc4)cn23)c1`, the GFP/RFP ratio change was -9.51% (inactive).

For the molecule `Cc1ccc(Nc2ccccc2N)cc1`, the GFP/RFP ratio change is -12% (inactive).

Consider `CS(=O)(=O)c1ccc2nnn(OCC(=O)Nc3cccc(C#N)c3)c2c1`, for which the GFP/RFP ratio change was 0.844% (inactive).

In the case of `CC(C)[C@H](NC(=O)N1CCn2c1nc1ccccc12)C(=O)NCCc1ccccc1`, the GFP/RFP ratio change is 1.13% (inactive).

Turning to `O=[N+]([O-])c1cc(S(=O)(=O)N2CCCC2)ccc1NN=C1CCCC1`, the GFP/RFP ratio change is 0.0654% (inactive).

Consider `O=c1cnnc(Nc2ccccc2)[nH]1`, for which the GFP/RFP ratio change was 7.04% (inactive).

For `Cc1cc(OCc2ccc(C(=O)Nc3ccc(C(=O)O)cc3)o2)ccc1Cl`, the GFP/RFP ratio change is 1.24% (inactive).

For `COc1ccc(C(C)C)cc1-c1ccc2nncn2c1`, the GFP/RFP ratio change was 3.27% (inactive).

Turning to `CC(=O)c1c(O)cc2n(c1=O)-c1ccc(Cl)cc1C2(C)C`, the GFP/RFP ratio change was -5.09% (inactive).

Consider `O=C(COC(=O)COc1ccccc1F)Nc1cccc(S(=O)(=O)N2CCCCC2)c1`, for which the GFP/RFP ratio change is 4.15% (inactive).

Take `COc1ccc(CC(NC(C)=O)C(=O)N2CCN(C(=O)Nc3cccc(Cl)c3)CC2)cc1OC` (stereo not drawn): the GFP/RFP ratio change was -3.43% (inactive).

For `O=c1[nH]nc(SCCS(=O)(=O)c2ccc(F)cc2)n1-c1ccccc1C(F)(F)F`, the GFP/RFP ratio change is 1.01% (inactive).

Turning to `CCCCCc1ccc(-c2ccc(C(=O)O)cc2)nc1`, the GFP/RFP ratio change is 0.418% (inactive).

Consider `CNC(=O)c1[nH]cnc1C(=O)N[C@@H](CC(C)C)C(=O)OCc1ccccc1`, for which the GFP/RFP ratio change is 3.79% (inactive).

With `COc1ccccc1NC1=NC(c2ccc(Cl)cc2)N=C(N)N1` (stereo not drawn), the GFP/RFP ratio change is -2.9% (inactive).

`O=P(O)(CP(=O)(c1ccccc1)c1ccccc1)c1ccccc1O`: the GFP/RFP ratio change is 2.61% (inactive).

Turning to `CCc1ccnc(NC(=O)Nc2ccc(OCc3ccccc3)cc2)c1`, the GFP/RFP ratio change is 3.94% (inactive).

As to `O=C(CSc1nnc(-c2ccoc2)o1)N1CCOCC1`, the GFP/RFP ratio change is -1.67% (inactive).

Take `O=C1CCCC(O)=C1N=Nc1ccc2ncsc2c1`: the GFP/RFP ratio change is 4.19% (inactive).

`C/C(=N\c1nc2ccccc2n1C)c1cc(Cl)ccc1O`: the GFP/RFP ratio change is 1.93% (inactive).

In the case of `O=C1Nc2ccccc2NC(c2ccc3c(c2)OCO3)=C1N(Cc1ccc(F)cc1)C(=O)c1ccco1`, the GFP/RFP ratio change was 1.27% (inactive).

As to `O=C(CSc1nnc(-c2ccc([N+](=O)[O-])cc2)o1)Nc1ccccn1`, the GFP/RFP ratio change was 3.02% (inactive).

In the case of `O=C1NC[C@H](CCCCN2C[C@H](Cc3ccc(O)cc3)N(CC3CCCCC3)C(=O)C2=O)N(CCc2ccccc2)C1=O`, the GFP/RFP ratio change is 1.64% (inactive).

Regarding `CN(C)c1ccc(C=NCCc2ccc(S(N)(=O)=O)cc2)cc1`, the GFP/RFP ratio change is 3.81% (inactive).

`O=C(Nc1ccccc1F)C1C2C=CC3(O2)C1C(=O)N(c1cccnc1)C3C(=O)NC1CCCCC1` (stereo not drawn): the GFP/RFP ratio change was 1.65% (inactive).

As to `O=C(c1cccc(S(=O)(=O)N2CCCC2)c1)N(Cc1ccco1)C1CCS(=O)(=O)C1` (stereo not drawn), the GFP/RFP ratio change was -1.85% (inactive).

With `CCOc1ccc(NC(=O)CN(C)C(=O)CSc2ccccc2)cc1OCC`, the GFP/RFP ratio change was -8.63% (inactive).

Take `COC(=O)c1ccccc1Oc1c(F)c(F)nc(N2CCOCC2)c1F`: the GFP/RFP ratio change is 2.7% (inactive).

Regarding `O=C(Cc1ccccn1)c1ccc(O)cc1O`, the GFP/RFP ratio change is -2.78% (inactive).

As to `Nc1nc(SCc2cccc(Br)c2)n[nH]1`, the GFP/RFP ratio change is 6.02% (inactive).

As to `O=C1CCCC(O)=C1N=Nc1ccc(S(=O)(=O)N2CCOCC2)cc1`, the GFP/RFP ratio change was 48.9% (active).

`COC(=O)NNC(=O)C1CCC(C)CC1` (stereo not drawn): the GFP/RFP ratio change is 0.231% (inactive).

Consider `N#CCSc1nc2ccc(N3CCOCC3)cc2c(=O)n1CCc1ccccc1`, for which the GFP/RFP ratio change is 9.47% (inactive).

Consider `CCN(CC)C(=O)Oc1ccc(Br)cc1C(=O)Nc1ccc(F)c(Cl)c1`, for which the GFP/RFP ratio change is -4.63% (inactive).

For `Cc1[nH]c2ccccc2c1-c1ccc(Cl)nn1`, the GFP/RFP ratio change was -0.969% (inactive).

Consider `O=S(=O)(Nc1ncccn1)c1ccc(NS(=O)(=O)c2cccc(Cl)c2Cl)cc1`, for which the GFP/RFP ratio change was -0.508% (inactive).

As for `CCc1cc(-c2nnn(CCC3COCCO3)c2CC)ccc1-c1cn(Cc2ccc3ccccc3c2)nn1` (stereo not drawn), the GFP/RFP ratio change was 2.05% (inactive).

As to `CC(C)COC(=O)C1C2C=CC3(CN(C(C)c4ccc(Br)cc4)C(=O)C13)O2` (stereo not drawn), the GFP/RFP ratio change was 3.45% (inactive).

As for `CN(C(=O)CSc1cccc[n+]1[O-])C1CCCCC1`, the GFP/RFP ratio change was 9.34% (inactive).

On to `CCCC1NC(=S)NC(C)=C1C(C)=O` (stereo not drawn), for which the GFP/RFP ratio change was 5.05% (inactive).

As for `CC(=O)c1nn(-c2ccc(C)cc2)cc1C(=O)c1cccc(Br)c1`, the GFP/RFP ratio change is 0.8% (inactive).

Turning to `O=C(NC1CCCC1)C(c1ccc(Cl)cc1)N(C(=O)c1csnn1)C1CC1` (stereo not drawn), the GFP/RFP ratio change was -4.04% (inactive).

Consider `CCc1nonc1NC(=O)c1oc2ccc(Cl)cc2c1C`, for which the GFP/RFP ratio change was 3.45% (inactive).

`CCOC(=O)N1CCC(c2cc(=O)n(-c3ccccc3)[nH]2)CC1`: the GFP/RFP ratio change was 9.16% (inactive).

On to `COc1ccc(NC(=O)C(C)N2c3cccc4cccc(c34)S2(=O)=O)c(OC)c1` (stereo not drawn), for which the GFP/RFP ratio change is 3.17% (inactive).

On to `O=C1CCN(Cc2ccccc2)CCN1[C@H](CSc1ccccc1)c1ccccc1`, for which the GFP/RFP ratio change was -2.64% (inactive).

As for `O=C(NNc1c2ccccc2nc2ccccc12)c1cc2ccccc2cc1O`, the GFP/RFP ratio change is 55.7% (active).

In the case of `CC1CC(C)CN(CCCNC(=O)Cn2ncc3c([nH]c4ccccc43)c2=O)C1` (stereo not drawn), the GFP/RFP ratio change was -6.2% (inactive).

On to `COc1ccc(C)cc1Nc1nc(-c2c(C)[nH]c3ccccc23)cs1`, for which the GFP/RFP ratio change is 47.3% (active).

Take `CSc1cccc(NC(=O)C2CCCN2S(=O)(=O)c2ccc3c(c2)CCC(=O)N3)c1` (stereo not drawn): the GFP/RFP ratio change is -0.538% (inactive).

With `O=C(NCCN1CCOCC1)c1ccccc1N1C(=O)[C@@H]2Cc3c([nH]c4ccccc34)C(c3cccc(Cl)c3)N2C1=O` (stereo partly drawn), the GFP/RFP ratio change is -1.74% (inactive).

For the molecule `COC1=C/C(=C/c2c(N)n3nc(CC(=O)N4CCOCC4)sc3nc2=O)C=CC1=O`, the GFP/RFP ratio change is -33.2% (inactive).

As for `O=S(=O)(/C=C/c1ccccc1)NCCc1ccccn1`, the GFP/RFP ratio change is 2.57% (inactive).
